Active and inactive are the calls of the source. The calls are words filed in the database; no cut-off is given here.
Experiments:
DU-145 = experiment: Antiproliferative activity against human DU145 cells after 48 hrs by sulforhodamine B assay; format: functional; conditions: DU-145, 48 h
HeLa [1] = experiment: Antiproliferative activity against human HeLa cells after 48 hrs by sulforhodamine B assay; format: functional
HepG2 = experiment: Antiproliferative activity against human HepG2 cells after 48 hrs by sulforhodamine B assay; format: functional; conditions: HepG2, 48 h
A549 = experiment: Antiproliferative activity against human A549 cells after 48 hrs by sulforhodamine B assay; format: functional; conditions: A549, 48 h
HeLa [2] = experiment: Cell cycle arrest in human HeLa cells assessed as accumulation at G0 phase at 60 nM after 48 hrs by propidium iodide staining based flow cytometry (reference value: 5.64%); format: functional
HeLa [3] = experiment: Induction of apoptosis in human HeLa cells assessed as caspase-9 activation using AFC-labeled substrate at 40 to 60 nM after 24 to 48 hrs by fluorescence plate reader assay relative to combretastatin A-4
HeLa [4] = experiment: Cell cycle arrest in human HeLa cells assessed as accumulation at G1 phase at 60 nM after 48 hrs by propidium iodide staining based flow cytometry (reference value: 73.28%); format: functional
HeLa [5] = experiment: Cell cycle arrest in human HeLa cells assessed as accumulation at G2/M phase after 48 hrs by propidium iodide staining based flow cytometry; format: functional
Tubulin (Homo sapiens) = Tubulin (Homo sapiens) (UniProt P68371+Q9H4B7+P0DPH7+P68366+Q13509+Q71U36+P04350+Q3ZCM7+P07437+P68363+Q9BQE3+Q6PEY2+Q13885+Q9BVA1+Q9BUF5); experiment: Inhibition of tubulin polymerization in human HeLa cells assessed as induction of microtubule disruption at 60 nM after 48 hrs by confocal microscopic analysis; format: cell-based
Outline: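 HeLa cells grown on sterile cover slips, exposed 48 h at 60 nM, immunostained with α-tubulin antibody; microtubule network organization examined by confocal imaging.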

Tubulin = Tubulin (Sus scrofa, UniProt P02554+P02550); experiment: Inhibition of porcine brain tubulin polymerization measured at 1 min interval for 1 hr by fluorescence plate reader assay
HeLa [6] = experiment: Cell cycle arrest in human HeLa cells assessed as accumulation at G0 phase at 40 nM after 48 hrs by propidium iodide staining based flow cytometry (reference value: 5.64%); format: functional
HeLa [7] = experiment: Cell cycle arrest in human HeLa cells assessed as accumulation at S phase at 60 nM after 48 hrs by propidium iodide staining based flow cytometry (reference value: 3.52%); format: functional
HeLa [8] = experiment: Induction of inner mitochondrial membrane potential depolarization in isolated mitochondria from human HeLa cells at 40 to 60 nM after 48 hrs by JC-1 staining based fluorescence plate reader assay; format: functional
Outline: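 Mitochondria isolated and incubated with JC-1 dye alongside treatment at 40 and 60 nM; red/green fluorescence emission ratio recorded as the index of inner membrane potential, with untreated mitochondria as control.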

HeLa [9] = experiment: Cell cycle arrest in human HeLa cells assessed as accumulation at S phase at 40 nM after 48 hrs by propidium iodide staining based flow cytometry (reference value: 3.52%); format: functional
HeLa [10] = experiment: Cell cycle arrest in human HeLa cells assessed as accumulation at G2/M phase at 60 nM after 48 hrs by propidium iodide staining based flow cytometry (reference value: 17.56%); format: functional
Tubulin (Sus scrofa) = Tubulin (Sus scrofa) (UniProt P02554+P02550); experiment: Inhibition of porcine brain tubulin polymerization at 3 uM measured at 1 min interval for 1 hr by fluorescence plate reader assay relative to control
Outline: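 Tubulin polymerization followed by fluorescence (excitation 360 nm, emission 420 nm) over 1 h at 37 °C, test agents at 3 μM; inhibition expressed as percentage of polymerization versus untreated control.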

HeLa [11] = experiment: Induction of apoptosis in human HeLa cells assessed as caspase-3 activation using AFC-labeled caspase-3 substrate at 40 to 60 nM after 24 to 48 hrs by fluorescence plate reader assay relative to combretastatin A-4; format: functional
Outline: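 HeLa cells exposed at 40 and 60 nM; caspase-3 and caspase-9 activity measured fluorimetrically with conjugated caspase substrates at two time points.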

HeLa [12] = experiment: Cell cycle arrest in human HeLa cells assessed as accumulation at G2/M phase at 40 nM after 48 hrs by propidium iodide staining based flow cytometry (reference value: 17.56%); format: functional
HeLa [13] = experiment: Cell cycle arrest in human HeLa cells assessed as accumulation at G1 phase at 40 nM after 48 hrs by propidium iodide staining based flow cytometry (reference value: 73.28%); format: functional

Tubulin (Sus scrofa), sequence (P02550 whole entry, looked up): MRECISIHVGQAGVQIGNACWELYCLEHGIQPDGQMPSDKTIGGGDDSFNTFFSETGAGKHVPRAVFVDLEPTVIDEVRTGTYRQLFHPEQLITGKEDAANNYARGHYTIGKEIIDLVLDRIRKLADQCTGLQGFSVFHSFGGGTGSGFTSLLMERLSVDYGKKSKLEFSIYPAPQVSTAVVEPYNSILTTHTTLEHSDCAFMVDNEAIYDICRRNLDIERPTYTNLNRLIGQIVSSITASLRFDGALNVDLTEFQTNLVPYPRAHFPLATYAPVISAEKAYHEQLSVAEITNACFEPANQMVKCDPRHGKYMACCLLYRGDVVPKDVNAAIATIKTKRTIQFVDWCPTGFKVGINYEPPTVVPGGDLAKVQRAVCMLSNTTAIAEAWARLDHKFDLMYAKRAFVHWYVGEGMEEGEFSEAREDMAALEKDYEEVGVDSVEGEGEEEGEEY
Tubulin (Sus scrofa), sequence (P02554 whole entry, looked up): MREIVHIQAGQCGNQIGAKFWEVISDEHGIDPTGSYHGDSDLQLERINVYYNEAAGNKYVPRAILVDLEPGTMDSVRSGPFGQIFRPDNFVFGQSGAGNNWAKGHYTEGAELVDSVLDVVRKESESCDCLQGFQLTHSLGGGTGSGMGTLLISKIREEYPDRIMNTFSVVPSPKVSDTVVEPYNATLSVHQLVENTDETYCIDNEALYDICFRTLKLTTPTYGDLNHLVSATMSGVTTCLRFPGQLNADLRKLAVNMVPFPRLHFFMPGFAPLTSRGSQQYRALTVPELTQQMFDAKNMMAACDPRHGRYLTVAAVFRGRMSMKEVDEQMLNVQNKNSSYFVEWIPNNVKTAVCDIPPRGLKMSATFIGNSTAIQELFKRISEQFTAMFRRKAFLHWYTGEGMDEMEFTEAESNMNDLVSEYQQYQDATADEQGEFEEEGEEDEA

| SMILES | GI50 (DU-145) | GI50 (HeLa [1]) | GI50 (HepG2) | GI50 (A549) | also measured |
| --- | --- | --- | --- | --- | --- |
| COc1ccc(-c2ncccc2-c2nc3ccc(Cl)cc3[nH]2)cc1 | 34.7 µM |  |  |  |  |
| COc1ccc2nc(-c3cccnc3-c3ccc(OC)c(OC)c3)[nH]c2c1 | 12 µM | 16.6 µM | 44800 nM | 27.6 µM |  |
| COc1ccc(-c2ncccc2-c2nc3cc(OC)c(OC)cc3s2)cc1OC | 5.91 µM | 13.5 µM | 1200 nM | 7.58 µM |  |
| FC(F)(F)c1ccc(Cl)c(-c2ncccc2-c2nc3ccc(Cl)cc3s2)c1 |  | 5.8 µM | 1200 nM | 1.5 µM |  |
| COc1ccc(-c2ncccc2-c2nc3ccccc3s2)cc1OC | 3.6 µM | 1.8 µM | 700 nM | 0.2 µM |  |
| COc1ccc2nc(-c3cccnc3-c3cc(OC)c(OC)c(OC)c3)[nH]c2c1 | 0.29 µM | 5 µM | 840 nM | 1.5 µM |  |
| COc1ccc2nc(-c3cccnc3-c3ccc(C(F)(F)F)cc3)[nH]c2c1 | 32.1 µM |  |  | 38.2 µM |  |
| COc1ccc2nc(-c3cccnc3-c3cc(OC)c(OC)c(OC)c3)sc2c1 | 0.18 µM | 0.06 µM | 260 nM | 0.13 µM | Activity (HeLa [2]): 25.35%; fold change (FC) (HeLa [3]): 2; Activity (HeLa [4]): 19.54%; Activity (HeLa [5]): Dose-dependent effect; inhibition (Tubulin (Homo sapiens)): Active; IC50 (Tubulin): 2.01 µM; Activity (HeLa [6]): 13.27%; Activity (HeLa [7]): 14.3%; Activity (HeLa [8]): Active; Activity (HeLa [9]): 11.86%; Activity (HeLa [10]): 40.8%; inhibition (Tubulin (Sus scrofa)): 60.1%; fold change (FC) (HeLa [11]): 2; Activity (HeLa [12]): 23.65%; Activity (HeLa [13]): 51.22% |
| COc1cc(-c2ncccc2-c2nc3ccccc3s2)cc(OC)c1OC | 4.1 µM | 4.8 µM | 3500 nM | 3.2 µM |  |
| COc1ccc(/C=C\c2cc(OC)c(OC)c(OC)c2)cc1O [COMBRETASTATIN A4] | 0.07 µM | 0.06 µM | 80 nM | 0.06 µM | Activity (HeLa [2]): 24.78%; Activity (HeLa [4]): 17.29%; Activity (HeLa [6]): 25.87%; Activity (HeLa [7]): 16.44%; Activity (HeLa [8]): Active; Activity (HeLa [9]): 17.34%; Activity (HeLa [10]): 41.48%; Activity (HeLa [12]): 38.87%; Activity (HeLa [13]): 17.92% |
| FC(F)(F)c1ccc(-c2ncccc2-c2nc3ccc(Cl)cc3s2)cc1 |  | 20.4 µM | 32500 nM | 19.5 µM |  |
| FC(F)(F)c1ccc(-c2ncccc2-c2nc3ccc(Cl)cc3[nH]2)cc1 |  | 15.8 µM |  | 18.4 µM |  |
| COc1cc2nc(-c3cccnc3-c3cc(OC)c(OC)c(OC)c3)sc2cc1OC | 0.6 µM | 1.6 µM | 500 nM | 0.5 µM |  |
| COc1ccc(-c2ncccc2-c2nc3cc(OC)c(OC)cc3[nH]2)cc1 |  | 21.4 µM | 42500 nM | 19.5 µM |  |
| COc1ccc2nc(-c3cccnc3-c3ccc(OC)c(OC)c3)sc2c1 | 6.8 µM | 6.2 µM | 2200 nM | 1.7 µM |  |
| COc1ccc(-c2ncccc2-c2nc3cc(OC)c(OC)cc3[nH]2)cc1OC | 4.19 µM | 7.7 µM | 1900 nM | 7.9 µM |  |
| FC(F)(F)c1ccc(Cl)c(-c2ncccc2-c2nc3ccccc3s2)c1 | 5.49 µM | 4.89 µM | 15000 nM | 7.41 µM |  |
| COc1ccc(-c2ncccc2-c2nc3ccc(OC)cc3s2)cc1 |  | 8.1 µM |  | 13.3 µM |  |
| COc1ccc(-c2ncccc2-c2nc3ccc(OC)cc3[nH]2)cc1 | 19.6 µM |  |  |  |  |
| COc1ccc(S(=O)(=O)Nc2cccnc2Nc2ccc(O)cc2)cc1 [ABT-751] | 1.2 µM | 4.8 µM | 2800 nM | 1.8 µM |  |
| COc1ccc2nc(-c3cccnc3-c3cc(C(F)(F)F)ccc3Cl)[nH]c2c1 | 0.21 µM | 0.15 µM | 760 nM | 0.75 µM |  |
| COc1ccc(-c2ncccc2-c2nc3ccccc3[nH]2)cc1OC | 5.8 µM |  | 12400 nM |  |  |
| COc1ccc2nc(-c3cccnc3-c3ccc(C(F)(F)F)cc3)sc2c1 |  | 15.7 µM |  | 17 µM |  |
| COc1cc2nc(-c3cccnc3-c3cc(OC)c(OC)c(OC)c3)[nH]c2cc1OC | 0.6 µM | 1.7 µM | 1500 nM | 2.5 µM |  |
| COc1ccc2nc(-c3cccnc3-c3cc(C(F)(F)F)ccc3Cl)sc2c1 | 0.052 µM | 0.04 µM | 79 nM | 0.091 µM | Activity (HeLa [2]): 20.47%; fold change (FC) (HeLa [3]): 2; Activity (HeLa [4]): 15.19%; Activity (HeLa [5]): Dose-dependent effect; inhibition (Tubulin (Homo sapiens)): Active; IC50 (Tubulin): 1.91 µM; Activity (HeLa [6]): 8.13%; Activity (HeLa [7]): 10.3%; Activity (HeLa [8]): Active; Activity (HeLa [9]): 24.62%; Activity (HeLa [10]): 54.05%; inhibition (Tubulin (Sus scrofa)): 68.3%; fold change (FC) (HeLa [11]): 2; Activity (HeLa [12]): 24.26%; Activity (HeLa [13]): 43% |
| COc1ccc(-c2ncccc2-c2nc3ccc(Cl)cc3s2)cc1 | 0.19 µM | 7.7 µM | 3900 nM | 7.9 µM |  |
| COc1cc(-c2ncccc2-c2nc3ccccc3[nH]2)cc(OC)c1OC | 14.6 µM | 2.6 µM | 3500 nM | 4.5 µM |  |
| COc1ccc(-c2ncccc2-c2nc3cc(OC)c(OC)cc3s2)cc1 |  | 11.3 µM | 30900 nM | 59.1 µM |  |

From ChEMBL document CHEMBL4477265, “Design and synthesis of cis-restricted benzimidazole and benzothiazole mimics of combretastatin A-4 as antimitotic agents with apoptosis inducing ability” (Bioorg Med Chem Lett, 2016)
